Data set [1] deals with T1, Tyrosine-protein kinase BTK (Homo sapiens, UniProt Q06187). Nature of the data set: Inhibition of BTK in human RamosB cells assessed as suppression of BCR/anti-IgM stimulated calcium flux pre-incubated for 1 hr followed by BCR/anti-IgM stimulation. The format is cell-based.
Data set [2] is described as follows: Cmax in Balb/C mouse at 10 mg/kg, po. The data set is classed as ADME, organism-based. Set-up: dose 10 mg/kg, route oral. To be noted: in vivo. In short, it runs like this: (§1)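 Male Balb/C mice dosed orally once at 10 mg/kg in PEG300/TPGS/ethanol (90/5/5 v/v/v).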
For the next data set, the species on record is Homo sapiens. Nature of the data set: Selectivity ratio of IC50 for GST-tagged human recombinant LCK using FITC-AHAEGIYLFKKK-NH2 as substrate to IC50 for His-tagged full length human recombinant BTK expressed in baculovirus. A digest of the protocol:
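Fold selectivity is the LCK enzyme IC50 divided by the BTK enzyme IC50. The footnotes give each IC50 as the mean of three (or at least three) determinations, with some as single determinations.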

Data set [3] in a line: AUC (0 to 24 hrs) in Balb/C mouse at 10 mg/kg, po. The data set is classed as ADME, organism-based. Details: time < 24 hr, dose 10 mg/kg, route oral. To be noted: in vivo. In short, it runs like this: as §1
In data set [4] the target is T1, Tyrosine-protein kinase BTK. Nature of the data set: Inhibition of His-tagged full length human recombinant BTK expressed in baculovirus using fluoresceinated peptide substrate after 60 mins by fluorescent electrophoretic separation.
Data set [5] is described as follows: Permeability of the compound at pH 7 by PAMPA. The format is ADME. To be noted: for Papp: read-out: permeability.
Data set [6] in a line: Drug metabolism in rat liver microsomes assessed as aniline metabolite formation. The data set is classed as ADME, Microsome. A digest of the protocol:
(§2)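 Compounds were incubated with human or rat liver microsomes. Metabolites were profiled for hydrolysis to the aniline and, where applicable, for N-dealkylation giving the bis-aniline.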
On the technique in general: Liver microsomes are a subcellular fraction often used to study metabolism.

A short description of data set [7]: Drug metabolism in human liver microsomes assessed as aniline metabolite formation. The format is ADME, Microsome. In short, it runs like this:
as §2

Data set [8] can be described thus: Toxicity in mouse administered orally as multiple day dosing schedule. The conditions noted are these: in vivo, po.
Data set [9] in a line: Drug metabolism in human liver microsomes assessed as bis-aniline metabolite formation. The format is ADME, Microsome. In short, it runs like this:
as §2

Data set [10] can be described thus: Drug metabolism in rat liver microsomes assessed as bis-aniline metabolite formation. The data set is classed as ADME, Microsome. In short, it runs like this: as §2
Data set [11] in a line: Stability in mouse liver microsomes. The format is ADME, Microsome.
Another data set relates to Mus musculus. Nature of the data set: Decrease in anti-KLH IgM titers in chronic Balb/C mouse KLH antibody response model at 30 mg/kg, po administered through oral gavage after 14 days by ELISA. The format is functional, organism-based. To be noted: in the assay text read “IgG” for “IgM”. In short, it runs like this: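 Chronic KLH challenge model in mice with compound given by mouth. Anti-KLH IgM appears in the first week after challenge. Switching to IgG anti-KLH is evident by day 14.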

The structures appear in SMILES notation. Active and inactive are the calls of the source. No cut-off for these calls is given here.

T1 sequence (Q06187 whole entry): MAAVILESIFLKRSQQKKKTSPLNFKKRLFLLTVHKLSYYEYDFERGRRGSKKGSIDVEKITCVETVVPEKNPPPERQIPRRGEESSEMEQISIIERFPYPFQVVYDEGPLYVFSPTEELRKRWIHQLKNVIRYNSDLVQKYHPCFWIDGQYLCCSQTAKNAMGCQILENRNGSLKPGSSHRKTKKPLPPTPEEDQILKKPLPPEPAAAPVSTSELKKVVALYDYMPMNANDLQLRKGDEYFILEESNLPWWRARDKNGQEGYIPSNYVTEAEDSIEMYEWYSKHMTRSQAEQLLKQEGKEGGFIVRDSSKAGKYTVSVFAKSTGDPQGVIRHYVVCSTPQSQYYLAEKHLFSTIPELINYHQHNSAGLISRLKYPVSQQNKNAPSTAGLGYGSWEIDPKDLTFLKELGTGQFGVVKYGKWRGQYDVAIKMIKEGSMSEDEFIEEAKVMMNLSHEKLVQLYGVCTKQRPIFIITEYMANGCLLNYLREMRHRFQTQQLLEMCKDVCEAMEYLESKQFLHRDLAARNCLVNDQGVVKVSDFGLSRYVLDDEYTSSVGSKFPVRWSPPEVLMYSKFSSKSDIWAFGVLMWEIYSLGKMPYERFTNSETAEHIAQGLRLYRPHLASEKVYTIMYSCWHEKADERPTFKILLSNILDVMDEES

Take `Cc1c(-c2ccc(C(N)=O)c3[nH]c4cc(C(C)(C)O)ccc4c23)cccc1-n1cnc2cccc(F)c2c1=O`: the IC50 in data set [1] amounted to 18 nM; in data set [4] it was 5 nM. The molecule further displayed a Cmax in data set [2] of 6.74 µM. In addition, the Ratio IC50 in the data set listed under Homo sapiens stood at 61. The molecule further returned an AUC(0-t) at 24 h in data set [3] of 58 µM·h.

Take `Cc1c(NC(=O)c2ccc(F)cn2)cccc1-c1ccc(C(N)=O)c2[nH]c3cc(C(=O)N4CCN(C)CC4)ccc3c12`: the concentration in [2] peaked (Cmax) at 1.57 µM. In addition, in the data set listed under Homo sapiens, the Ratio IC50 is 9. For the same molecule, the Papp in [5] was 58.7 ×10⁻⁶ cm/s. Also, the Drug metabolism entry in data set [6] and in data set [7] was “Metabolite_Detected” each time. Further, the AUC(0-t) at 24 h in data set [3] came to 5 µM·h. Besides, the IC50 in data set [4] was found to be 9 nM.

Regarding `Cc1c(-c2ccc(C(N)=O)c3[nH]c4cc(CO)ccc4c23)cccc1-n1cnc2ccccc2c1=O`, the IC50 in data set [1] worked out at 22 nM; in data set [4], 3 nM. This molecule also returned a Cmax in data set [2] of 4.65 µM. The Ratio IC50 in the data set filed under Homo sapiens worked out at 146. This molecule showed an AUC(0-t) at 24 h in data set [3] of 14 µM·h.

With `Cc1c(-c2ccc(C(N)=O)c3[nH]c4cc(C(C)(C)O)ccc4c23)cccc1-n1cnc2cc(F)ccc2c1=O`, the IC50 came to 24 nM in data set [1] and 2 nM in [4]. Besides, the Cmax in data set [2] was 8.06 µM. Further, in the data set filed under Homo sapiens, the Ratio IC50 was 89. This molecule gave an AUC(0-t) at 24 h in [3] of 120 µM·h.

For the molecule `Cc1c(-c2ccc(C(N)=O)c3[nH]c4cc(C(C)(C)O)ccc4c23)cccc1-n1cnc2ccc(F)cc2c1=O`, the IC50 in data set [1] was found to be 40 nM; in [4], 7 nM. For the same molecule, the concentration in data set [2] peaked (Cmax) at 9.77 µM. For the same molecule, the Ratio IC50 in the data set listed under Homo sapiens is 52. In data set [3], this molecule gave an AUC(0-t) at 24 h of 113 µM·h.

Consider `Cc1c(NC(=O)c2ccc(F)cc2)cccc1-c1ccc(C(N)=O)c2[nH]c3cc(C(=O)N4CCN(C)CC4)ccc3c12`, for which the Cmax in [2] is 0.09 µM. In addition, the Ratio IC50 in the data set listed under Homo sapiens is 15. Moreover, the Papp in [5] was found to be 14.7 ×10⁻⁶ cm/s. The molecule further gave an AUC(0-t) at 24 h in [3] of 0.4 µM·h. Further, in data set [4], the IC50 was found to be 5 nM.

In the case of `Cc1c(-c2ccc(C(N)=O)c3[nH]c4cc(C(C)(C)O)ccc4c23)cccc1-n1ccc2ccccc2c1=O`, the IC50 is 144 nM in [1] and 5 nM in data set [4]. The Ratio IC50 in the data set listed under Homo sapiens was 44.

As to `Cc1c(-c2ccc(C(N)=O)c3[nH]c4cc(C(=O)N5CCN(C)CC5)ccc4c23)cccc1N1Cc2ccccc2C1=O`, the IC50 in [1] was 238 nM; in data set [4], 5 nM. The same molecule registered a Cmax in data set [2] of 0.178 µM. Further, the Ratio IC50 in the data set filed under Homo sapiens came to 14. The molecule also yielded an AUC(0-t) at 24 h in data set [3] of 0.3 µM·h.

For the molecule `Cc1c(NC(=O)c2ccc(F)cc2)cccc1-c1ccc(C(N)=O)c2[nH]c3cc(NC(C)C)ccc3c12`, in data set [8], the Activity result is listed as “Toxic”. In addition, the Drug metabolism result in data set [9], in [6], in [7] and in data set [10] was “Metabolite_Detected” in each case. Besides, the Cmax in data set [2] was determined as 7.96 µM. Besides, the Ratio IC50 in the data set listed under Homo sapiens turned out to be 61. Also, the permeability result in data set [5] was “Impermeable”. Besides, in data set [3], the AUC(0-t) at 24 h is 36 µM·h. For the same molecule, in [4], the concentration for half-maximal inhibition (IC50) was determined as 11 nM.

On to `Cc1c(-c2ccc(C(N)=O)c3[nH]c4cc(C(C)(C)O)ccc4c23)cccc1N1Cc2ccccc2C1=O`, for which the IC50 was 154 nM in data set [1] and 5 nM in [4]. Moreover, in the data set listed under Homo sapiens, the Ratio IC50 was determined as 25.

As for `Cc1c(-c2ccc(C(N)=O)c3[nH]c4cc(C(C)(C)O)ccc4c23)cccc1N1CCc2ccccc2C1=O`, the IC50 in [1] was 26 nM; in data set [4] it was 3 nM. Moreover, in the data set filed under Homo sapiens, the Ratio IC50 came out at 33.

As to `Cc1c(-c2ccc(C(N)=O)c3[nH]c4cc(C(C)(C)O)ccc4c23)cccc1N1Cc2ccc(F)cc2C1=O`, in [11], the Stability entry was “Stable”. Moreover, the IC50 in data set [1] is 48 nM; in [4] it was 2 nM. In data set [2], this molecule yielded a Cmax of 4.41 µM. Further, in the data set listed under Homo sapiens, the Ratio IC50 stood at 48. In data set [3], the area under the curve AUC(0-t) at 24 h was determined as 41 µM·h. In addition, in the data set with Mus musculus, the result was inactive.

As to `Cc1c(-c2ccc(C(N)=O)c3[nH]c4cc(C(C)(C)O)ccc4c23)cccc1-n1cnc2c(F)cccc2c1=O`, the IC50 in data set [1] turned out to be 34 nM; in data set [4], 2 nM. The molecule also came in with a Cmax in data set [2] of 6.85 µM. The Ratio IC50 in the data set listed under Homo sapiens was 88. In data set [3], this molecule yielded an AUC(0-t) at 24 h of 63 µM·h.

In turn, `CC(C)(O)c1ccc2c(c1)[nH]c1c(C(N)=O)ccc(-c3cccc(-n4cnc5ccccc5c4=O)c3F)c12` had a Cmax in [2] of 2.1 µM. This molecule also gave an AUC(0-t) at 24 h in data set [3] of 19 µM·h.

The term IC50 denotes the midpoint of a concentration-inhibition curve. As usually defined, the Cmax is the maximum level reached in the sampled fluid or tissue. As a reminder, the AUC(0-t) is the area under the concentration-time curve up to a stated or last time point. A high value points to high exposure.

Values taken from ChEMBL document CHEMBL4428066, “Small Molecule Reversible Inhibitors of Bruton's Tyrosine Kinase (BTK): Structure-Activity Relationships Leading to the Identification of 7-(2-Hydroxypropan-2-yl)-4-[2-methyl-3-(4-oxo-3,4-dihydroquinazolin-3-yl)phenyl]-9H-carbazole-1-carboxamide (BMS-935177)” (J Med Chem, 2016).
